# From PubChem
# Beta2AR agonist = human beta-2 adrenergic receptor agonism by FAP | Am2.2-beta2AR cells, FAP receptor internalization, flow cytometry | P07550 | 340,000 tested, 0.43% active | response, % (concentration not given with the values);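 active = response above a set limit, near 3 SD of response in nonfluorescent compounds, cut at about 42% in these data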
# Target sequence (P07550 whole entry, looked up): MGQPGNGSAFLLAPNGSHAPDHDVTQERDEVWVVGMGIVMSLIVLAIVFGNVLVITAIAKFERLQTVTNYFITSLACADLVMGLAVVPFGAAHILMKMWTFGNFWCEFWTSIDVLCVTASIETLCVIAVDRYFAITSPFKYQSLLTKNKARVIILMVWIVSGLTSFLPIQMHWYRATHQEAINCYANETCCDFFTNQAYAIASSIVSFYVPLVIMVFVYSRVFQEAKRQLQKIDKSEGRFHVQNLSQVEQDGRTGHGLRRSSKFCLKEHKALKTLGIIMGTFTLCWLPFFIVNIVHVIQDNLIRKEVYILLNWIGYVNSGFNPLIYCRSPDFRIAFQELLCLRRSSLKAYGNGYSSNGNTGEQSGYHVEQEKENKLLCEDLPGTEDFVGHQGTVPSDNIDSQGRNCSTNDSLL
# TAAR1 antagonist = human TAAR1 antagonism | Q96RJ0 | CHO RD-HGA16 TAAR1, Fluo-8 calcium fluorescence, antagonist | inhibition, % at 3 µM | 360,000 tested, 1.5% active | AID 624466;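 active = inhibition above a per-plate cutoff, the mean inhibition of test compounds on that plate plus 3 SD, cut at about 49% in these data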;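 also: 0% = DMSO plus EC80 beta-PEA response and 100% = DMSO alone without agonist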
#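 System: RD-HGA16 CHO cells with stable hTAAR1 and Gα16 | Probe or stimulus: EC80 β-phenethylamine stimulus | Dosing: 3 µM, single point | Times: Dye loading 75 min at 37 °C, then 30 min room temperature | Measured by: Fluo-8 calcium-sensitive fluorescence | Read-out basis: % inhibition of agonist calcium response | Replicates: n of 1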
# TAAR1 ag = human TAAR1 agonism | Q96RJ0 | CHO RD-HGA16 TAAR1, Fluo-8 calcium fluorescence; vehicle wells 0%, saturating PEA agonist 100% | activation, % at 3 µM | 360,000 tested, 0.99% active | AID 624467;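 active = activation above the mean activation of all test compounds in the run plus 3 SD, cut at about 38% in these data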
#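 System: CHO RD-HGA16 cells carrying human TAAR1 plus Gα16; Incubation: 17-24 h seeding, 75 min 37 °C dye, 30 min RT; Measured by: Fluo-8 fluorescence, 5 s baseline then 140 s kinetic read; Control set: DMSO and PEA EC100; Replication: single well for each compound.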
# MC4R barr agon = agonists of human melanocortin 4 receptor (MC4R) beta-arrestin; U2OS MC4R beta-arrestin complementation, luminescence; percent of melanotan II response, DMSO zero; AID 540308; 360,000 tested, 0.98% active; activation, % at 8.9 µM; P32245;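 active = activation above a per-plate cutoff, the mean activation of sample wells on that plate plus 3 SD, cut at about 8% in these data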
# MC4R antagonist = human MC4R antagonism in cAMP assay; MC4R-expressing cells, MTII-stimulated cAMP, LANCE TR-FRET; inhibition, % at 6.5 µM; 360,000 tested, 0.48% active; AID 540295;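 active = inhibition above its plate's cutoff, the mean of tested wells on that plate plus 3 SD, cut at about 29% in these data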;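 also: 0% = Melanotan II alone and 100% = Melanotan II plus saturating MCL0020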
#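 Material: human MC4R-expressing U2OS cells. Probe or stimulus: Melanotan II challenge. Dosing: 6.5 µM single dose. Times: 30-min compound, 1-h challenge, 1-h detection, room temperature. Technique: TR-FRET with Eu-cAMP and labeled anti-cAMP, 671 nm. Replication: singlicate.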
# HTR2A ag = mouse HTR2A agonism via beta-arrestin recruitment; P35363; CHO-K1 mHTR2A beta-arrestin complementation, luminescence; percent of 30 µM serotonin response; activation, % at 7.6 µM; 360,000 tested, 0.66% active; AID 624169;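 active = activation above a run cutoff, the mean activation of all tested compounds plus 3 SD, cut at about 14% in these data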;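 also: 0% = plate median of compound wells and 100% = 30 µM serotonin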
# MC4R barr conf = human MC4R beta-arrestin agonism confirmation; shares compounds with MC4R barr agon; U2OS MC4R beta-arrestin recruitment, luminescence; scaled DMSO 0%, Melanotan II 100%; activation, % at 8.9 µM; 2,400 tested, 31% active;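 active = mean activation across replicates above the hit cutoff set in the earlier primary screen, cut at about 8% in these data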
# MOR-DOR barr ag = activates mu-delta opioid heterodimer, MC4R agonist counter-screen; AID 602194; U2OS PathHunter beta-arrestin, beta-gal luminescence; percent of deltorphin B response, DMSO zero; 2,400 tested, 5.8% active; activation, % at 9.2 µM; shares compounds with MC4R barr agon;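 active = mean activation across replicates exceeds the hit threshold derived in the earlier primary screen, cut at about 18% in these data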;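 also: 100% = deltorphin B at 0.9 µM final and 0% = DMSO alone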
# The depositor's hits bear a star; / = no result shown. The list is not random: actives were taken first. Their share in the collection is about 4.3%.
SMILES,Beta2AR agonist,TAAR1 antagonist,TAAR1 ag,MC4R barr agon,MC4R antagonist,HTR2A ag,MC4R barr conf,MOR-DOR barr ag
CC(=O)Nc1cccc(-c2ccnc3c2CC(C)(C(=O)Nc2cccc(OC(F)(F)F)c2)O3)c1 (centres undefined),/,30,3,-1,-13,-9,/,/
COc1ccc(C(=O)N/C(=C/c2cccs2)C(=O)N2CCN(C)CC2)cc1,/,-3,1,0,-6,0,/,/
COc1cccc(CNC(=O)c2ccc(CS(=O)(=O)Cc3ccccc3C)o2)c1,-4,-9,7,2,7,-7,/,/
CCOC(=O)c1cnn(-c2ncnc3sc4c(c23)CCC4)c1N,1,-2,5,0,-3,5,/,/
Cc1cc(C)c(C#N)c(SCC(=O)Nc2nnc(-c3ccccc3)s2)n1,-15,-6,14,16*,0,0,2,4
Cc1ccc(NC(=O)c2nc[nH]c2C(=O)Nc2ccccc2F)cc1,/,-30,-1,16*,0,2,-1,2
CC(C)NS(=O)(=O)c1ccc(NC(=O)C(C)OC(=O)C2CCC2)cc1 (centres undefined),3,-10,35,-2,-8,-2,/,/
CC1C(=O)N(Cc2cn(CC3CCCCC3)nn2)CCS(=O)(=O)N1Cc1ccc(-c2ccc(Cl)cc2)cc1 (centres undefined),/,/,/,0,0,4,/,/
Cc1ccc(NC(=O)/C(C#N)=C/c2ccc(C)s2)c(C)c1,-19,19,4,18*,10,2,1,4
O=C(NC(=S)NCC1CCCO1)C(c1ccccc1)c1ccccc1 (centres undefined),13,-22,4,13*,6,2,3,1
Cc1ccc(-c2ccc(/C=N\NC(=O)C3C(=O)NCC3c3ccccc3)o2)cc1Cl (centres undefined),8,5,13,13*,2,1,5,2
Cc1nn(Cc2c(Cl)cccc2Cl)c(C)c1NC(=O)c1sc2ccccc2c1Cl,4,8,4,45*,1,4,1,5
CC(C)n1c(=O)c2ccccc2n1Cc1cn(-c2ccccc2)nn1,/,-13,5,/,/,8,/,/
C/C(=N\NC(=O)COc1cccc2ccccc12)c1cccs1,-5,-6,4,17*,0,1,17*,6
COC(=O)c1sccc1NC(=O)c1ccc2c(c1)OCO2,8,-11,-1,15*,9,-3,-1,2
CCCCC(=O)N(C)c1c(CC)nc2c(OCC=C(C)C)cccn12,/,/,/,-1,2,2,/,/
O=[N+]([O-])c1cc([N+](=O)[O-])c(Oc2cc(Cl)ccc2Cl)cc1NC1CCCCCCC1,-2,-5,2,0,13,8,/,/
Cc1ccc2nc(-c3ccccc3)cc(C(=O)Nc3cccnc3)c2c1,21,34,13,7,10,7,/,/
CCOC(=O)C1CCN(S(=O)(=O)c2ccc3c(c2)NC(=O)C(C)S3)CC1 (centres undefined),14,-9,3,-1,2,3,/,/
COc1cccc(-c2nc(NCc3ccccc3)c3ccccc3n2)c1O,5,5,0,18*,0,-2,3,5
CC(C)COc1ccc(CNC(=S)Nc2ccccc2)cc1Cl,-12,26,2,3,14,-2,/,/
CCCc1cc(=O)[nH]c(SC(C)C(=O)N2c3ccccc3CC2C)n1 (centres undefined),13,-31,4,0,7,-2,/,/
